Data taken from ChEMBL document CHEMBL5335840, “Stereoselective synthesis and antiproliferative activity of allo-gibberic acid-based 1,3-aminoalcohol regioisomers” (RSC Med Chem, 2024).

Assays:
MDA-MB-231 = test: Antiproliferative activity against human MDA-MB-231 cells assessed as inhibition of cell growth incubated for 72 hrs by MTT assay; type: functional, cell-based; details: MDA-MB-231, 72 h
Method in brief: (§1)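 Cells kept in Eagle's MEM with 10% FBS, 1% non-essential amino acids and 1% antibiotic-antimycotic at 37 °C, 5% CO2. Seeded at 5000 cells per well and incubated overnight before compound addition. Growth inhibition tested at 10 and 30 μM, IC50 from 1.0–30.0 μM (four concentrations). MTT added for 4 h, formazan dissolved in DMSO, absorbance read at 545 nm. Untreated control, two experiments of five wells.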

SiHa = test: Antiproliferative activity against human SiHa cells assessed as inhibition of cell growth incubated for 72 hrs by MTT assay; type: functional, cell-based; method in brief: as §1
MCF7 = test: Antiproliferative activity against human MCF7 cells assessed as inhibition of cell growth incubated for 72 hrs by MTT assay; type: functional, cell-based; details: MCF7, 72 h; method in brief: as §1
HeLa = test: Antiproliferative activity against human HeLa cells assessed as inhibition of cell growth incubated for 72 hrs by MTT assay; type: functional, cell-based; method in brief: as §1
[1] = Cytotoxicity against mouse NIH/3T3 cells assessed as inhibition of cell growth incubated for 72 hrs by MTT assay; type: toxicity, cell-based, NIH3T3; method in brief: as §1
A2780 = test: Antiproliferative activity against human A2780 cells assessed as inhibition of cell growth incubated for 72 hrs by MTT assay; type: functional, cell-based; details: A2780, 72 h; method in brief: as §1

SMILES	IC50 (MDA-MB-231) [µM]	IC50 (SiHa) [µM]	IC50 (MCF7) [µM]	IC50 (HeLa) [µM]	IC50 at 72 h [1] [µM]	IC50 (A2780) [µM]
CCOC(=O)[C@H]1c2c(C)cccc2[C@H]2CC[C@@]3(CO)C[C@]21C[C@@H]3N[C@@H](C)c1cccc2ccccc12	10.4	22.3	3.43	20.7	6.02	
CCOC(=O)[C@H]1c2c(C)cccc2[C@H]2CC[C@@]3(CO)C[C@]21C[C@@H]3N[C@H](C)c1cccc2ccccc12	19.3	22.7	7.07	18.6	14.5	4.57
CCOC(=O)[C@H]1c2c(C)cccc2[C@H]2CC[C@@]3(CO)C[C@]21C[C@@H]3NCc1cc(Br)ccc1O	6.48	21.9	3.85	5.06	19.7	5.08
CCOC(=O)[C@H]1c2c(C)cccc2[C@H]2CC[C@@]3(CNCc4cc(Br)ccc4O)C[C@]21C[C@H]3O	4.99	20.6	2.42	4.71	13	5.39
CCOC(=O)[C@H]1c2c(C)cccc2[C@H]2CC[C@@]3(CN[C@@H](C)c4ccc5ccccc5c4)C[C@]21C[C@H]3O		4.36	3.66	5.1	4.62	
CCOC(=O)[C@H]1c2c(C)cccc2[C@H]2CC[C@@]3(CNCc4ccc(F)cc4)C[C@]21C[C@H]3O	7.71	8.4	4.4	18.8	15.2	
CCOC(=O)[C@H]1c2c(C)cccc2[C@H]2CC[C@@]3(CNCc4ccc(OC)cc4)C[C@]21C[C@H]3O	6.5	17.7	4.08	12.9	14.7	13.8
CCOC(=O)[C@H]1c2c(C)cccc2[C@H]2CC[C@@]3(CO)C[C@]21C[C@@H]3NCCc1c[nH]c2ccccc12	4.71	4.12	3.14	4.01	13	4.57
CCOC(=O)[C@H]1c2c(C)cccc2[C@H]2CC[C@]3(O)C[C@@]21C[C@]3(O)CN[C@@H](C)c1cccc2ccccc12	4.38	4.38		4.38	4.38	4.38
